Data: ChEMBL document CHEMBL4138078, “Structure-based virtual screening and optimization of modulators targeting Hsp90-Cdc37 interaction” (Eur J Med Chem, 2017)
Calls of active or inactive are those of the source. The calls are words filed in the database; no cut-off is given here.

Key:
Homo sapiens [1] = species: Homo sapiens; test: Inhibition of full length His-tagged HSP90/GST-tagged Cdc37 (unknown origin) interaction at 100 uM after 1 hr by HTRF assay relative to control
Outline: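 HTRF assay using His-tagged full-length Hsp90 and GST-tagged Cdc37 M, each 250 nM final, in PBS with an extra 400 mM KF, pH 7.4. Compound incubated 1 h at 37 °C. Anti-GST-Cryptate and anti-6His-XL665 then added, 0.5 h at 37 °C. Ex 320 nm; ratio = (665/620 nm) × 10000. No-compound negative control and reagent-only blank.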

Heat shock protein HSP90 [2] = biological target: T1, Heat shock protein HSP90 (Homo sapiens, UniProt P07900+P08238); test: Inhibition of N-terminal GST-tagged HSP90 ATPase activity (unknown origin) expressed in Escherichia coli at 100 uM after 1 hr in presence of ATP by spectrophotometric assay relative to control
Outline: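 ADP Hunter Plus ADP-detection kit. Compound at 100 μM final in 15 mM HEPES, 20 mM NaCl, 1 mM EDTA, 10 mM MgCl2, 0.02% Tween20, pH 7.4. Mixed in equal volumes with Hsp90 (5 μM) and ATP (100 μM), 1 h at 37 °C. Detection reagents A and B added, 30 min at room temperature; ex 540/em 620 nm. Protein-free background; no-ligand wells set as 100% activity.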

Heat shock protein HSP90 [3] = biological target: T1, Heat shock protein HSP90; test: Inhibition of GA-FITC binding to N-terminal GST-tagged HSP90 (unknown origin) expressed in Escherichia coli at 100 uM after 30 mins fluorescence polarization assay relative to control
Heat shock protein HSP90 [4] = biological target: T1, Heat shock protein HSP90; test: Binding affinity to N-terminal GST-tagged HSP90 (unknown origin) expressed in Escherichia coli by biolayer interferometry analysis
[5] = Inhibition of full length His-tagged HSP90/GST-tagged Cdc37 (unknown origin) interaction after 1 hr by HTRF assay; set-up: species or system Homo sapiens
Outline: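 Final 250 nM each of His-Hsp90 (full length) and GST-Cdc37 M in PBS with extra 400 mM KF, pH 7.4. Compound added (300 μM to 1.23 μM, three-fold steps), 1 h at 37 °C. Anti-GST-cryptate and anti-6His-XL665 added, 0.5 h at 37 °C. TR-FRET read at ex 320 nm, em 665/620 nm, ratio ×10000. No-compound and reagent-only controls included.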

MCF7 = test: Antiproliferative activity against human MCF7 cells after 72 hrs by MTT assay; type: functional, cell-based; conditions: MCF7, 72 h
Outline: (§1)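 Cells seeded at 10000/well and left 24 h, then exposed to compounds in DMSO (200 μM down to 0.823 μM, three-fold steps) for 72 h at 37 °C. Viability was read by MTT (5 mg/mL in PBS) with formazan dissolved in DMSO, OD at 490 nm. IC50 was taken from parallel experiments as mean ± SD. Media: MCF-7 in MEM, SKBR-3 in RPMI-1640, A549 in F12K, each with 10% FCS.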

SK-BR-3 [6] = test: Antiproliferative activity against human SKBR3 cells after 72 hrs by MTT assay; type: functional, cell-based; conditions: SK-BR-3, 72 h; outline: as §1
A549 = test: Antiproliferative activity against human A549 cells after 72 hrs by MTT assay; type: functional, cell-based; conditions: A549, 72 h; outline: as §1
Homo sapiens [7] = species: Homo sapiens; test: Inhibition of N-terminal GST-tagged HSP90/Cdc37 (unknown origin) interaction expressed in Escherichia coli preincubated with Cdc37 for 1 hr followed by addition to HSP90 by GST-pull down assay
Outline: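 Pull-down with 10 μg GST-Hsp90 N-terminal domain immobilised as bait on glutathione resin spin columns. Compound incubated with Cdc37 for 1 h at 37 °C, then added to the columns. Loading buffer 25 mM Tris, 0.15 M NaCl, pH 7.2; elution with extra 10 mM reduced glutathione; spins 1 min at 1,000 × g, 4 °C. Eluate analysed by SDS-PAGE and anti-GST/anti-His western blot.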

Homo sapiens [8] = species: Homo sapiens; test: Inhibition of HSP90/Cdc37 protein-protein interaction in human SKBR3 cells assessed as decrease in Akt level after 24 hrs by Western blot analysis; type: cell-based
Outline: (§2)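 SKBR-3 cells treated with compound at 1, 10 and 50 μM for 24 h. After a PBS rinse and trypsinisation, cells lysed in Tris-HCl pH 7.5 buffer with NaCl, EDTA, NP-40, PMSF, NaF and DTT; lysate spun 12000 rpm, 10 min, 4 °C. Protein by BCA, equal loads on SDS-PAGE. Probed for Hsp90, Akt, Cdk4, β-actin; DyLight 800 secondary, infrared imaging.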

Homo sapiens [9] = species: Homo sapiens; test: Inhibition of HSP90/Cdc37 protein-protein interaction in human SKBR3 cells assessed as decrease in CDK4 level after 24 hrs by Western blot analysis; type: cell-based; outline: as §2
SK-BR-3 [10] = test: Effect on HSP90 level in human SKBR3 cells at 1 to 50 uM after 24 hrs by Western blot analysis; type: functional, cell-based; outline: as §2
Homo sapiens [11] = species: Homo sapiens; test: Inhibition of full length His-tagged HSP90/GST-tagged Cdc37 (unknown origin) interaction at 10 uM after 1 hr by HTRF assay relative to control

SMILES	inhibition (Homo sapiens [1])	further results
Cc1cc(NS(=O)(=O)c2ccc(NC(=O)CCCCC(=O)Nc3ccc(S(=O)(=O)Nc4cc(C)on4)cc3)cc2)no1	20.7%	
Cc1cc(NS(=O)(=O)c2ccc(NC(=O)CC(=O)Nc3ccc(S(=O)(=O)Nc4cc(C)on4)cc3)cc2)no1	65.6 to 66%	
Cn1c(SCC(=O)Nc2ccc3nc(SCC(=O)c4ccc(Cl)cc4)sc3c2)nnc1-c1ccc(N)cc1	< 10%	
Cc1cc(NS(=O)(=O)c2ccc(NC(=O)c3ccc(C(=O)Nc4ccc(S(=O)(=O)Nc5cc(C)on5)cc4)cc3)cc2)no1	inactive	
COc1ccccc1N(CC(=O)N/N=C/c1ccc(OCC(=O)Nc2ccccc2Cl)cc1)S(=O)(=O)c1ccc(C)cc1	13.6%	
Cc1cc(C)c(NS(=O)(=O)c2ccc(NC(=O)CCCCC(=O)Nc3ccc(S(=O)(=O)Nc4c(C)cc(C)cc4C)cc3)cc2)c(C)c1	21.5%	
O=C(CCC(=O)Nc1ccc(S(=O)(=O)Nc2ncccn2)cc1)Nc1ccc(S(=O)(=O)Nc2ncccn2)cc1	< 10%	
CC1=C(C(=O)OCCNC(=O)c2ccc(O)cc2)[C@@H](c2cccc([N+](=O)[O-])c2)C(C(=O)OCCNC(=O)c2ccccc2O)=C(C)N1	< 10%	
COc1ccc(S(=O)(=O)N(CC(=O)N/N=C/c2ccc(OCC(N)=O)cc2)c2ccccc2)cc1	< 10%	
CCOC(=O)C1=C(CSc2nc3c(cc2C#N)CN(C)CC3)OC(N)=C(C#N)C1c1ccncc1 (stereo not drawn)	< 10%	
Cc1noc(NS(=O)(=O)c2ccc(NC(=O)CCC(=O)Nc3ccc(S(=O)(=O)Nc4onc(C)c4C)cc3)cc2)c1C	48.7%	
O=C(CCC(=O)Nc1ccc(S(=O)(=O)Nc2ccccc2)cc1)Nc1ccc(S(=O)(=O)Nc2ccccc2)cc1	49.6%	
CC.COc1ccc(NC(=O)C2=C(C)Nc3nc(CCCO)nn3[C@H]2c2ccc(OC)c(OC)c2)cc1	36.6%	inhibition (Heat shock protein HSP90 [2]): 45.7%; inhibition (Heat shock protein HSP90 [3]): inactive; Kd (Heat shock protein HSP90 [4]): > 100 µM; IC50 [5]: 154 µM; IC50 (MCF7): > 100 µM; IC50 (SK-BR-3 [6]): > 100 µM; IC50 (A549): > 100 µM
COc1cccc(C(c2c(N)nc(SCC(N)=O)[nH]c2=O)c2c(N)nc(SCC(N)=O)[nH]c2=O)c1	14.3%	
COc1ccc(CCNc2cc(N3CCN(CCO)CC3)ccc2[N+](=O)[O-])cc1OC	30.7%	IC50 [5]: 296 µM; IC50 (MCF7): > 100 µM; IC50 (SK-BR-3 [6]): 84.6 µM; IC50 (A549): > 100 µM
COC(=O)c1cc(NCc2cc(Cl)c(OCC(N)=O)c(OC)c2)ccc1N1CCOCC1	< 10%	
NC(=O)C1CCN(C[C@H](O)COc2ccc(OC[C@@H](O)CN3CCC(C(N)=O)CC3)cc2)CC1	< 10%	
CCOC(=O)c1c(C)n(Cc2ccccc2)c2ccc(OC[C@H](O)CN3CCN(CCO)CC3)cc12	< 10%	
O=C(CC(=O)Nc1ccc(S(=O)(=O)Nc2ccccc2)cc1)Nc1ccc(S(=O)(=O)Nc2ccccc2)cc1	30.4%	
NC(=O)COc1ccc(/C=N/NC(=O)[C@H]2CCCN2S(=O)(=O)c2ccc(Cl)cc2)cc1	< 10%	
Cc1ccnc(NS(=O)(=O)c2ccc(NC(=O)CCC(=O)Nc3ccc(S(=O)(=O)Nc4nccc(C)n4)cc3)cc2)n1	< 10%	
Cn1nccc1NS(=O)(=O)c1ccc(NC(=O)CCC(=O)Nc2ccc(S(=O)(=O)Nc3ccnn3C)cc2)cc1	79.4%	Kd (Heat shock protein HSP90 [4]): 40 to 40.4 µM; IC50 [5]: 27 to 27.4 µM; IC50 (MCF7): 26.4 µM; IC50 (SK-BR-3 [6]): 14.7 µM; IC50 (A549): 38.4 µM; inhibition (Homo sapiens [7]): Dose-dependent effect; inhibition (Homo sapiens [8]): Dose-dependent effect; inhibition (Homo sapiens [9]): Dose-dependent effect; Activity (SK-BR-3 [10]): inactive
Cc1cc(NS(=O)(=O)c2ccc(NC(=O)CCC(=O)Nc3ccc(S(=O)(=O)Nc4cc(C)on4)cc3)cc2)no1	69.8 to 70%	

SMILES	inhibition (Homo sapiens [1])	further results
COc1cc(/C=C2\SC(=S)N(CCCCCCN3C(=O)/C(=C\c4ccc(O)c(OC)c4)SC3=S)C2=O)ccc1O	17%	
CO[C@H]1/C=C\C=C(/C)C(=O)NC2=CC(=O)C(NCCN(C)C)=C(C[C@@H](C)C[C@H](OC)[C@H](O)[C@@H](C)/C=C(\C)[C@@H]1OC(N)=O)C2=O (stereo in doubt)		inhibition (Homo sapiens [11]): inactive
O[C@H](COc1ccc(OC[C@H](O)CN2CCN(c3cccc(Cl)c3)CC2)cc1)CN1CCN(c2cccc(Cl)c2)CC1	47.6%	IC50 [5]: 128 µM; IC50 (MCF7): 89.2 µM; IC50 (SK-BR-3 [6]): > 100 µM; IC50 (A549): > 100 µM
CS(=O)(=O)N(CC(=O)N/N=C/c1ccc(OCC(=O)Nc2ccc(F)cc2)cc1)c1ccc(Cl)c(Cl)c1	< 10%	
Cc1cc(NS(=O)(=O)c2ccc(NC(=O)CCCC(=O)Nc3ccc(S(=O)(=O)Nc4cc(C)on4)cc3)cc2)no1	59.3%	inhibition (Heat shock protein HSP90 [2]): < 10%; inhibition (Heat shock protein HSP90 [3]): inactive; Kd (Heat shock protein HSP90 [4]): 80.4 µM; IC50 [5]: 76.9 to 77 µM; IC50 (MCF7): 66.9 µM; IC50 (SK-BR-3 [6]): 59.4 µM; IC50 (A549): 75.3 µM; inhibition (Homo sapiens [7]): Dose-dependent effect
C[C@H](O)c1ccc(-c2ccc(CNCCCSc3nnnn3-c3ccccc3)o2)cc1	< 10%	
CCOC(=O)c1cccc(NC(=O)CSc2nnc(-c3ccc(O)cc3)n2Cc2ccccc2)c1	14.1%	
COc1ccc(-c2c(C)oc3cc(OCCN4CCN(CCO)CC4)ccc3c2=O)cc1OC	< 10%	
COc1ccc([C@H](CC(=O)O)NC(=O)CCc2c(C)c3ccc(O)cc3oc2=O)cc1OC	< 10%	
O=C(CCC(=O)Nc1ccc(S(=O)(=O)Nc2ccccn2)cc1)Nc1ccc(S(=O)(=O)Nc2ccccn2)cc1	< 10%	
CC(=O)Nc1ccc(C(=O)OCCOC(=O)C2=C(C)NC(C)=C(C(=O)OCCNC(=O)c3ccccc3O)[C@H]2c2cccc([N+](=O)[O-])c2)cc1	< 10%	
Cc1ccnc(NS(=O)(=O)c2ccc(NC(=O)c3cccc(C(=O)Nc4ccc(S(=O)(=O)Nc5nccc(C)n5)cc4)c3)cc2)n1	< 10%	
C=C1[C@@H](C(=O)Nc2ccc(NS(=O)(=O)c3ccc(C)cc3)cc2)[C@@H]1C(=O)Nc1ccc(NS(=O)(=O)c2ccc(C)cc2)cc1	< 10%	
Cc1noc(NS(=O)(=O)c2ccc(NC(=O)CC(=O)Nc3ccc(S(=O)(=O)Nc4onc(C)c4C)cc3)cc2)c1C	< 10%	
COc1ccc(NS(=O)(=O)c2ccc(NC(=O)CCC(=O)Nc3ccc(S(=O)(=O)Nc4ccc(OC)nn4)cc3)cc2)nn1	< 10%	
CCOc1cc(CNc2ccc(N3CCOCC3)c(C(=O)OC)c2)cc(Cl)c1OCC(N)=O	< 10%	
O=C1NCCCC[C@H]1N[C@@H]1CC(=O)N(c2ccc(N3C(=O)C[C@@H](N[C@@H]4CCCCNC4=O)C3=O)cc2)C1=O	< 10%	
CCOc1ccc(C(=O)C2=C(O)C(=O)N(CCOCCO)[C@@H]2c2cccc(OC)c2)cc1	< 10%	
O=C(CCC(=O)Nc1ccc(S(=O)(=O)Nc2nccs2)cc1)Nc1ccc(S(=O)(=O)Nc2nccs2)cc1	< 10%	
COc1ccc(C(=O)Nc2ccccc2C(=O)NCCCCO)cc1OC	19.3%	
Cn1nccc1NS(=O)(=O)c1ccc(NC(=O)CC(=O)Nc2ccc(S(=O)(=O)Nc3ccnn3C)cc2)cc1	50.9%	
CCCOC(=O)c1ccc(Oc2c(C)oc3c(CN4CCN(CCO)CC4)c(O)ccc3c2=O)cc1	< 10%	
CC/N=C1\S[C@H](CC(=O)Nc2cccc(NC(=O)C[C@@H]3S/C(=N/CC)N(CC)C3=O)c2)C(=O)C1CC (stereo partly drawn)	< 10%	
